According to BindingDB's records for doi:10.1016/j.bmc.2013.04.054 (Northwestern University, 2013):

Molecular target: Voltage-dependent L-type calcium channel subunit alpha-1C (Oryctolagus cuniculus, UniProt P15381)
Assay: Antagonist activity at rabbit voltage-dependent L-type calcium channel Cav1.2alpha-1C expressed in HEK293 cells by FLIPR assay
Outline: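 HEK293 lines stably expressing rat CaV1.3α1D or rabbit CaV1.2α1C, with rat CaVβ3 and rat CaVα2δ-1 cDNAs used in construction. Calcium influx was read by Fluo-8 fluorescence on a FLIPR Tetra. […] The selectivity ratio is CaV1.3 IC50 over CaV1.2 IC50.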

Voltage-dependent L-type calcium channel subunit alpha-1C, sequence (P15381 whole entry): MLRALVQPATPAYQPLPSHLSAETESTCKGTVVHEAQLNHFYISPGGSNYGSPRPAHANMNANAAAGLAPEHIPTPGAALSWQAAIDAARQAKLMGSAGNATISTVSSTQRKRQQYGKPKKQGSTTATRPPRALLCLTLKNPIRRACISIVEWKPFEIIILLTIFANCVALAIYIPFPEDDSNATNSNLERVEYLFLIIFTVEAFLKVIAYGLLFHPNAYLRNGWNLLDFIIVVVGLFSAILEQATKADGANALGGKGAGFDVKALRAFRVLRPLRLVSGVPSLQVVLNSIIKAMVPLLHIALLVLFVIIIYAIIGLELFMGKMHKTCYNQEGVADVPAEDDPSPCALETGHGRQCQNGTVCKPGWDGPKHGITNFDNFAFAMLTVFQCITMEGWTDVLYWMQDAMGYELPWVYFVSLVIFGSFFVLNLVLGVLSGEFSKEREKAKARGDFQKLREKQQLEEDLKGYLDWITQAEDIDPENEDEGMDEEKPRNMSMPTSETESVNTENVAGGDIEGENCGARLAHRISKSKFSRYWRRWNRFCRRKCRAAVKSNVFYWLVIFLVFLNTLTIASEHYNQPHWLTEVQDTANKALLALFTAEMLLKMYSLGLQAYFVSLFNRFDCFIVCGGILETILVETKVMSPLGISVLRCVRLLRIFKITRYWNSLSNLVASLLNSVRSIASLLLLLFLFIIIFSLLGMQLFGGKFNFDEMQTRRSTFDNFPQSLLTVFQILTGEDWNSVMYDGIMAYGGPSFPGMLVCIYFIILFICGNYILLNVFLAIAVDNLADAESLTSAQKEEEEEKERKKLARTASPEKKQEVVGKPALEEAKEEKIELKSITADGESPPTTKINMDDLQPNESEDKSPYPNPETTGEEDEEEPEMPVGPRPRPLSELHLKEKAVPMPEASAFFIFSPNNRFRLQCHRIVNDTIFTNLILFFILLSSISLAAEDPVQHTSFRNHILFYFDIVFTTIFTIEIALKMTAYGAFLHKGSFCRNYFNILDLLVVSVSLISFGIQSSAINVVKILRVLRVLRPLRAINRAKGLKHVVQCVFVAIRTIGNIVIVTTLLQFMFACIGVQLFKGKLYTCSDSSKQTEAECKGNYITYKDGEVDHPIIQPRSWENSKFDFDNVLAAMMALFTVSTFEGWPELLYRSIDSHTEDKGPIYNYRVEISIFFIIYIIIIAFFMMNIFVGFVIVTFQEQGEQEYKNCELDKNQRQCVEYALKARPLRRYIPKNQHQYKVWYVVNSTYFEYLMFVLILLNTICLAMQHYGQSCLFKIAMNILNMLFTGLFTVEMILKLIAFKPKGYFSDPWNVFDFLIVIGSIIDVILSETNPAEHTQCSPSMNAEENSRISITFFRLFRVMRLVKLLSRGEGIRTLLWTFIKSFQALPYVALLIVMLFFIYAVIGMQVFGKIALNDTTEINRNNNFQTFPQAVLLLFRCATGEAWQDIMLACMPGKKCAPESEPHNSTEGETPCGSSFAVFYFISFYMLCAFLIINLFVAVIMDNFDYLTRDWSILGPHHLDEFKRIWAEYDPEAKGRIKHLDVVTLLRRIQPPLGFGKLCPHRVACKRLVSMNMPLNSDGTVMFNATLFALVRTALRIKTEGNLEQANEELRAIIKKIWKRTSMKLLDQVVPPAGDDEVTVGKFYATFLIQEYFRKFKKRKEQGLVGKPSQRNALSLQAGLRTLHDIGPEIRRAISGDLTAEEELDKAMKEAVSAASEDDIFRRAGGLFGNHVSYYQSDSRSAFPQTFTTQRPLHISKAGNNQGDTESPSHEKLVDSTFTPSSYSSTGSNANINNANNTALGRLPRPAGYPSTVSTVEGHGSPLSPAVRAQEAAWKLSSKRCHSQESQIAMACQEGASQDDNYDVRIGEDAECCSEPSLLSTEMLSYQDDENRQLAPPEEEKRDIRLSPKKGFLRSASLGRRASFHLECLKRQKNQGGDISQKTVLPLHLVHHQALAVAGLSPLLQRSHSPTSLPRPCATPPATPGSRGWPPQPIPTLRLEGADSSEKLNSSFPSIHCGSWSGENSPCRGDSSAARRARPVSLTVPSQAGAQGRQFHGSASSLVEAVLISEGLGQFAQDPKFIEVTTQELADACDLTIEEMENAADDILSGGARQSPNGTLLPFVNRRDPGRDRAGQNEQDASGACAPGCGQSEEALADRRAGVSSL

Structure (SMILES): COC(=O)N1C(=O)N=C(C)C(C(=O)OC(C)C)[C@@H]1c1cccc([N+](=O)[O-])c1 (some centres not stated)
- IC50: 2.48 µM

Structure (SMILES): COC(=O)C1C(C)=NC(=O)N(C(=O)OC(C)C)C1c1cccc([N+](=O)[O-])c1 (configuration not stated)
- IC50: 2.48 µM
